Source: ChEMBL document CHEMBL4177770, “Discovery of MK-6169, a Potent Pan-Genotype Hepatitis C Virus NS5A Inhibitor with Optimized Activity against Common Resistance-Associated Substitutions” (J Med Chem, 2018)
Changes are numbered by the printed parent chain.

Tests used:
[1] = target: T1, Nonstructural protein 5A (Hepatitis C virus) (UniProt Q5L478); experiment: Inhibition of NS5A in HCV genotype 3a infected in HuH7 replicon cells assessed as decrease in viral replication after 3 days by RT-PCR method; type: cell-based; settings: Hepatitis C virus subtype 3a
T1 sequence (whole entry): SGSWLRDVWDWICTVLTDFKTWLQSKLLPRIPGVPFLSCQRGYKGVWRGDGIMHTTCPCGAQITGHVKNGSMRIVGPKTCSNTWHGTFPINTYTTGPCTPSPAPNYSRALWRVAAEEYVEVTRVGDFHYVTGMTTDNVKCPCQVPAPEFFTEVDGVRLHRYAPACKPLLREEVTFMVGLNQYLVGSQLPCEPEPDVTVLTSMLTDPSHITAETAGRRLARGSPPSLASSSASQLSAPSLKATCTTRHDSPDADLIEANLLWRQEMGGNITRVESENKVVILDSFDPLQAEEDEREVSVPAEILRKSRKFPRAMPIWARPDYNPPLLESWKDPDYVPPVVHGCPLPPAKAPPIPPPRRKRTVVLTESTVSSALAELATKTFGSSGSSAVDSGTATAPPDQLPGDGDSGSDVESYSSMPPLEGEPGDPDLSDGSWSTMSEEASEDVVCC

[2] = target: T1, Nonstructural protein 5A (Hepatitis C virus); experiment: Inhibition of NS5A in HCV genotype 1a infected in HuH7 replicon cells assessed as decrease in viral replication after 3 days by RT-PCR method; type: cell-based; settings: Hepatitis C virus subtype 1a
[3] = tested on: Hepatitis C virus subtype 1a; experiment: Resistance ratio of EC90 for NS5A Y93H mutant in HCV genotype 1a infected in HuH7 replicon cells to EC90 for NS5A in HCV genotype 1a infected in HuH7 replicon cells; type: cell-based
[4] = tested on: T2, Nonstructural protein 5A (Hepatitis C virus), Q5L478 [Y93H]; experiment: Inhibition of NS5A Y93H mutant in HCV genotype 1a infected in HuH7 replicon cells assessed as decrease in viral replication after 3 days by RT-PCR method; type: cell-based; settings: Hepatitis C virus subtype 1a
T2 sequence (whole entry): T1 sequence (whole entry) with Y93H

[5] = target: T1, Nonstructural protein 5A (Hepatitis C virus); experiment: Inhibition of NS5A in HCV genotype 1b infected in HuH7 replicon cells assessed as decrease in viral replication after 3 days by RT-PCR method; type: cell-based; settings: Hepatitis C virus subtype 1b
[6] = target: T1, Nonstructural protein 5A (Hepatitis C virus); experiment: Inhibition of NS5A in HCV genotype 4a infected in HuH7 replicon cells assessed as decrease in viral replication after 3 days by RT-PCR method; type: cell-based; settings: Hepatitis C virus subtype 4a
[7] = target: T1, Nonstructural protein 5A (Hepatitis C virus); experiment: Inhibition of NS5A L31M mutant in HCV genotype 2b infected in HuH7 replicon cells assessed as decrease in viral replication after 3 days by RT-PCR method; type: cell-based; settings: Hepatitis C virus subtype 2b
[8] = target: T1, Nonstructural protein 5A (Hepatitis C virus); experiment: Inhibition of NS5A L31V mutant in HCV genotype 1a infected in HuH7 replicon cells assessed as decrease in viral replication after 3 days by RT-PCR method; type: cell-based; settings: Hepatitis C virus subtype 1a
[9] = Resistance ratio of EC90 for NS5A in HCV genotype 4a infected in HuH7 replicon cells to EC90 for NS5A in HCV genotype 1a infected in HuH7 replicon cells; type: cell-based
[10] = tested on: Hepatitis C virus subtype 1a; experiment: Resistance ratio of EC90 for NS5A L31V mutant in HCV genotype 1a infected in HuH7 replicon cells to EC90 for NS5A in HCV genotype 1a infected in HuH7 replicon cells; type: cell-based
[11] = Resistance ratio of EC90 for NS5A L31M mutant in HCV genotype 2b infected in HuH7 replicon cells to EC90 for NS5A in HCV genotype 1a infected in HuH7 replicon cells; type: cell-based
[12] = Resistance ratio of EC90 for NS5A in HCV genotype 3a infected in HuH7 replicon cells to EC90 for NS5A in HCV genotype 1a infected in HuH7 replicon cells; type: cell-based
[13] = Resistance ratio of EC90 for NS5A in HCV genotype 1b infected in HuH7 replicon cells to EC90 for NS5A in HCV genotype 1a infected in HuH7 replicon cells; type: cell-based
[14] = Clearance in Wistar Han rat at 2 mg/kg, iv by LC/MS method; type: ADME, organism-based; settings: in vivo
Outline: (§1)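 Male Wistar Han rats, two per group, dosed IV at 2 mg/kg in 60% PEG200. Plasma was obtained by centrifuging the blood, and compound concentrations were measured by LC/MS.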

[15] = Drug level in Wistar Han rat at 10 mg/kg, po measured at 24 hrs by LC/MS method; type: ADME, organism-based; settings: in vivo, read-out: Drug uptake
Outline: (§2)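 Male Wistar Han rats, two per dosing group, dosed orally at 10 mg/kg in 10% TWEEN. Plasma was separated from collected blood by centrifugation and analysed by LC/MS.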

[16] = Cmax in Wistar Han rat at 10 mg/kg, po by LC/MS method; type: ADME, organism-based; set-up: dose 10 mg/kg, route oral; settings: in vivo; outline: as §2
[17] = AUC in Wistar Han rat at 10 mg/kg, po by LC/MS method; type: ADME, organism-based; settings: in vivo; outline: as §2
[18] = Oral bioavailability in Wistar Han rat at 10 mg/kg by LC/MS method; type: ADME, organism-based; settings: in vivo; outline: as §2
[19] = Half life in Wistar Han rat at 2 mg/kg, iv by LC/MS method; type: ADME, organism-based; settings: in vivo; outline: as §1

## COC(=O)N[C@H](C(=O)N1CCC[C@H]1c1ncc(-c2cc(F)c3c(c2)O[C@@H](c2cc4ccccc4s2)n2c-3cc3cc(-c4cnc([C@@H]5CCCN5C(=O)[C@@H](NC(=O)OC)C5CCOCC5)[nH]4)ccc32)[nH]1)C(C)C
[1]
  EC90: 11 pM
[2]
  EC90: 5 pM
[3]
  Ratio: 20
[4]
  EC90: 111 pM
[5]
  EC90: 3 pM
[6]
  EC90: 4 pM
[7]
  EC90: 57 pM
[8]
  EC90: 8 pM

## COC(=O)N[C@H](C(=O)N1CCC[C@H]1c1ncc(-c2cc(F)c3c(c2)O[C@@H](c2ccc(C(F)(F)F)s2)n2c-3cc3cc(-c4cnc([C@@H]5CCCN5C(=O)[C@@H](NC(=O)OC)C5CCOCC5)[nH]4)ccc32)[nH]1)C(C)C
[1]
  EC90: 6 pM
[2]
  EC90: 3 pM
[9]
  Ratio: < 10
[3]
  Ratio: < 10
[4]
  EC90: 23 pM
[5]
  EC90: 5 pM
[10]
  Ratio: < 10
[6]
  EC90: 3 pM
[11]
  Ratio: < 10
[12]
  Ratio: < 10
[7]
  EC90: 10 pM
[13]
  Ratio: < 10
[8]
  EC90: 5 pM

## COC(=O)N[C@H](C(=O)N1CCC[C@H]1c1ncc(-c2cc(F)c3c(c2)O[C@@H](c2ccc4c(c2)CCCO4)n2c-3cc3cc(-c4cnc([C@@H]5CCCN5C(=O)[C@@H](NC(=O)OC)C5CCOCC5)[nH]4)ccc32)[nH]1)C(C)C
[1]
  EC90: 9 pM
[2]
  EC90: 5 pM
[9]
  Ratio: < 10
[3]
  Ratio: < 10
[4]
  EC90: 356 pM
[5]
  EC90: 3 pM
[10]
  Ratio: < 10
[6]
  EC90: 6 pM
[11]
  Ratio: < 10
[12]
  Ratio: < 10
[7]
  EC90: 1070 pM
[13]
  Ratio: < 10
[8]
  EC90: 7 pM

## COC(=O)N[C@H](C(=O)N1CCC[C@H]1c1ncc(-c2cc(F)c3c(c2)O[C@@H](c2ccc(C4CC4)s2)n2c-3cc3cc(-c4cnc([C@@H]5CCCN5C(=O)[C@@H](NC(=O)OC)C5CCO[C@H](C)C5)[nH]4)ccc32)[nH]1)C(C)C (some centres not stated)
[14]
  clearance: 11 mL/min/kg
[15]
  concentration at 24 h: 1 nM
[16]
  Cmax: 25 nM
[17]
  AUC: 0.21 µM·h
[1]
  EC90: 7 pM
[2]
  EC90: 4 pM
[4]
  EC90: 9 pM
[5]
  EC90: 4 pM
[6]
  EC90: 10 pM
[18]
  bioavailability: 1.4%
[7]
  EC90: 14 pM
[19]
  half-life: 4.7 h
[8]
  EC90: 3 pM

## COC(=O)N[C@H](C(=O)N1CCC[C@H]1c1ncc(-c2cc(F)c3c(c2)O[C@@H](c2ccc(C4CC4)s2)n2c-3cc3cc(-c4cnc([C@@H]5CCCN5C(=O)[C@@H](NC(=O)OC)C5CC6CCC(C5)O6)[nH]4)ccc32)[nH]1)C(C)C (some centres not stated)
[14]
  clearance: 13 mL/min/kg
[15]
  concentration at 24 h: 3 nM
[16]
  Cmax: 24 nM
[17]
  AUC: 0.33 µM·h
[1]
  EC90: 12 pM
[2]
  EC90: 5 pM
[4]
  EC90: 28 pM
[5]
  EC90: 4 pM
[6]
  EC90: 8 pM
[18]
  bioavailability: 2.5%
[7]
  EC90: 19 pM
[19]
  half-life: 3.9 h
[8]
  EC90: 6 pM

## CCCc1ncc([C@@H]2Oc3cc(-c4cnc([C@@H]5CCCN5C(=O)[C@@H](NC(=O)OC)C(C)C)[nH]4)cc(F)c3-c3cc4cc(-c5cnc([C@@H]6CCCN6C(=O)[C@@H](NC(=O)OC)[C@@H]6CCOC(C)(C)C6)[nH]5)ccc4n32)s1
[14]
  clearance: 21 mL/min/kg
[15]
  concentration at 24 h: 1 nM
[16]
  Cmax: 20 nM
[17]
  AUC: 0.08 µM·h
[1]
  EC90: 8 pM
[2]
  EC90: 4 pM
[4]
  EC90: 18 pM
[5]
  EC90: 5 pM
[6]
  EC90: 6 pM
[18]
  bioavailability: 1%
[7]
  EC90: 15 pM
[19]
  half-life: 4.5 h
[8]
  EC90: 6 pM

## COC(=O)N[C@H](C(=O)N1CCC[C@H]1c1ncc(-c2cc(F)c3c(c2)O[C@@H](c2cc4c(s2)CCC4)n2c-3cc3cc(-c4cnc([C@@H]5CCCN5C(=O)[C@@H](NC(=O)OC)[C@@H]5CCOC(C)(C)C5)[nH]4)ccc32)[nH]1)C(C)C
[14]
  clearance: 9 mL/min/kg
[15]
  concentration at 24 h: 6 nM
[16]
  Cmax: 290 nM
[17]
  AUC: 1.9 µM·h
[1]
  EC90: 9 pM
[2]
  EC90: 5 pM
[4]
  EC90: 117 pM
[5]
  EC90: 6 pM
[6]
  EC90: 6 pM
[18]
  bioavailability: 10.2%
[7]
  EC90: 43 pM
[19]
  half-life: 4.3 h
[8]
  EC90: 6 pM

## CCc1ccc([C@@H]2Oc3cc(-c4cnc([C@@H]5CCCN5C(=O)[C@@H](NC(=O)OC)[C@@H]5CCOC(C)(C)C5)[nH]4)cc(F)c3-c3cc4cc(-c5cnc([C@@H]6CCCN6C(=O)[C@@H](NC(=O)OC)C(C)C)[nH]5)ccc4n32)s1
[14]
  clearance: 9 mL/min/kg
[15]
  concentration at 24 h: 2 nM
[16]
  Cmax: 20 nM
[17]
  AUC: 0.23 µM·h
[1]
  EC90: 82 pM
[2]
  EC90: 33 pM
[4]
  EC90: 155 pM
[5]
  EC90: 67 pM
[6]
  EC90: 106 pM
[18]
  bioavailability: 1.2%
[7]
  EC90: 349 pM
[19]
  half-life: 5.9 h
[8]
  EC90: 46 pM

## COC(=O)N[C@H](C(=O)N1CCC[C@H]1c1ncc(-c2cc(F)c3c(c2)O[C@@H](c2ccc(C(C)C)s2)n2c-3cc3cc(-c4cnc([C@@H]5CCCN5C(=O)[C@@H](NC(=O)OC)[C@@H]5CCOC(C)(C)C5)[nH]4)ccc32)[nH]1)C(C)C
[14]
  clearance: 5 mL/min/kg
[15]
  concentration at 24 h: 4 nM
[16]
  Cmax: 100 nM
[17]
  AUC: 0.8 µM·h
[1]
  EC90: 6 pM
[2]
  EC90: 4 pM
[4]
  EC90: 36 pM
[5]
  EC90: 5 pM
[6]
  EC90: 6 pM
[18]
  bioavailability: 2.7%
[7]
  EC90: 38 pM
[19]
  half-life: 9.6 h
[8]
  EC90: 4 pM
